Assay outcomes deposited in PubChem BioAssay by several laboratories.
Hits are enriched below; roughly 9.6% of the tested compounds scored in any of these assays.
HCT116 PTEN-null – growth suppression of PTEN-null HCT116, primary screen, cell-based, CellTiter-Glo; 1.2% of 140,000 active; viability, % at 10 µM; HCT116 PTEN-null viability, 60 h; active compounds read low;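 active = viability at or below a set limit, 4 SD under the median of all tested compounds, cut at about 3.7% in these data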;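 also: PTEN knockout HCT116 line with beta catenin targeted HCT116 as companion control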
TNAP act hiacc – TNAP activators at high phosphate acceptor level, primary screen, biochemical, luminescence, uHTS | purified TNAP, CDP-star luminescence, 1 M DEA, 30 min; active compounds read high; 0 = EDTA background, 1 = DMSO-only activity | AID 1136, 2008 | activation factor at 20 µM | 200,000 tested, under 10 active;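 active = activation factor at least 2 at 20 µM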
Target sequence (P05186 whole entry, looked up): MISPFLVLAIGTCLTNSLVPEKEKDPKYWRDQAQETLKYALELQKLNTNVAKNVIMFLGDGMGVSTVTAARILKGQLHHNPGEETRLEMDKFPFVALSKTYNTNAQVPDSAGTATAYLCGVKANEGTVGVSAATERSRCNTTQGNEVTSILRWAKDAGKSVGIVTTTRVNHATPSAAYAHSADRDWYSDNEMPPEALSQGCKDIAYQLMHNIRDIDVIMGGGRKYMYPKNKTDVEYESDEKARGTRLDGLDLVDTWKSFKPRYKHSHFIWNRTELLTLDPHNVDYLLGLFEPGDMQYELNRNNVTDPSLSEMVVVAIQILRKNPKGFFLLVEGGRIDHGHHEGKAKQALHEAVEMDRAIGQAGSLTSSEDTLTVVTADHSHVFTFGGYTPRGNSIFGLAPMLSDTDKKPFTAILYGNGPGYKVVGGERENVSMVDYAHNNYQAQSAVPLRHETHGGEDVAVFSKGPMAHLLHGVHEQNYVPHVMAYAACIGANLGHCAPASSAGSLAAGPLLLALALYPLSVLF
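system = human TNAP | amount = enzyme diluted 1/800 final | reagent = 100 µM CDP-star substrate | signal = luminescent substrate turnover signal | dosing = one dose, 20 µM | benchmarks = EDTA negative control, DMSO positive control | measure = activation factor | timing = 30 min reaction, room temperature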
TNAP inh noacc – human TNAP enzyme inhibitors, primary screen, biochemical, luminescent, no phosphate acceptor, uHTS; inhibition, % at 20 µM; purified TNAP, CDP-star luminescence, 30 min; Alkaline phosphatase, tissue-nonspecific isozyme (Homo sapiens), P05186; 0.26% of 200,000 active;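 active = tissue-nonspecific alkaline phosphatase inhibition above about 50% at 20 µM in the single-dose screen, limit read from the data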;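 also: 0% = DMSO negative control and 100% = EDTA positive control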
bCat KO growth – primary screen for growth suppressors in beta-catenin knockout HCT116 cells (colon tumor, human) | HCT116 beta-catenin knockout viability, CellTiter-Glo, 60 h; active compounds read low | viability, % at 10 µM | 1.5% of 140,000 active;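 active = viability at or under a set limit, the compound median less 4 SD, cut at about 6% in these data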;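 also: 0% = Hyamine 1622 control at 20 µM and 100% = untreated cell control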
L major viab – Leishmania major promastigote growth inhibition, primary screen. Leishmania major promastigotes, resazurin fluorescence viability. inhibition, % at 10 µM. 9% of 200,000 active. AID 1063, 2008; in the data active = inhibition above about 50%;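 also: promastigotes grown with compound for 44 hours at 28 °C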
TNAP inh hiacc – human TNAP enzyme inhibitors, primary screen, biochemical, luminescent, high phosphate acceptor level, uHTS | AID 1135, 2008 | inhibition, % at 20 µM | 0.03% of 200,000 active | purified TNAP, CDP-star luminescence, 1 M DEA;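 active = over 50% inhibition of tissue-nonspecific alkaline phosphatase at 20 µM in the single-dose screen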;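 also: plate controls were DMSO wells for no effect and EDTA-quenched wells as full inhibition for full effect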
The depositor's hits bear a star; / = not tested or not shown.

SMILES	HCT116 PTEN-null	TNAP act hiacc	TNAP inh noacc	bCat KO growth	L major viab	TNAP inh hiacc
Cc1sc(-c2ccncc2)nc1OC(=O)c1ccc(F)cc1F	/	1	-17.5	/	-0.3	1.1
COc1ccc(CCN=C(NS(=O)(=O)c2ccc(Cl)cc2)c2ccccc2)cc1	/	1.1	-8.4	/	65.7*	-7.5
CC1(C)CC(=O)c2c(oc3cc(O)c(O)cc23)C1	87.6	0.9	34.9	90.0	84.4*	6.4
CC1(C)C([N+](=O)[O-])C(c2ccc(Cl)cc2)NC(c2ccc(Cl)cc2)C1[N+](=O)[O-] (centres undefined)	62.8	1	-0.9	59.3	24.1	-3.8
O=C(COc1nncc2ccccc12)Nc1ccc(F)c(F)c1	/	1	-13.4	/	-9.0	-2.5
CCOC(=O)c1ccc[n+](CC(=O)c2ccccc2)c1	96.3	0.9	-11.4	97.7	6.5	5.1
CCN(CC)C(=O)c1[nH]cnc1C(=O)N[C@@H](CC(C)C)C(=O)OCc1ccccc1	/	1.1	-1.3	/	1.9	-5.7
O=C(COC(=O)c1ccc([N+](=O)[O-])s1)NCc1ccc(F)cc1	89.7	1	-8.9	87.0	11.6	0.1
COc1ccc(-c2[nH]ncc2CN2CCC(N3CCSCC3)CC2)c(F)c1	/	1.1	75.2*	/	-0.6	-5.7
CCOC(=O)C(C(=O)Nc1cccc(C)n1)C1CCCCC1 (centres undefined)	69.8	1.1	-14.1	71.2	4.0	-8.8
Cc1cc(C(=O)CSc2nnc(-c3cccc(F)c3)n2N)c(C)n1Cc1ccc2c(c1)OCO2	26.3	1	-4.3	17.9	74.8*	-2.5
CCOc1ccc(S(=O)(=O)N2CCN(C(=O)c3cc4c(s3)CCCC4)CC2)cc1	74.6	1	-10.8	71.1	77.6*	-0.9
O=C(C(Sc1ccccc1)c1ccccc1)N1CCOCC1 (centres undefined)	94.0	1	-8.4	87.7	-4.1	2.5
CCOc1ccc(C(=O)NC(=S)NC2CCCC2)cc1[N+](=O)[O-]	91.5	1	-6.3	90.2	57.9*	-3.1
COC(=O)C1CCN(C(=O)COC(=O)[C@@H]2CC(O)CN2S(=O)(=O)c2ccc3c(c2)OCCO3)CC1 (some centres undefined)	110.5	1	7.0	101.5	50.8*	0.4
CCCC(=O)NC(=S)N1CCN(c2ccc([N+](=O)[O-])cc2)CC1	96.2	0.8	12.2	93.7	70.2*	19.1
Cc1ccc(CN2C(=O)c3ccccc3NC23CCN(Cc2ccccc2)CC3)cc1	/	1.1	-33.5	/	96.1*	-5.4
CC1CCN(C(=O)CSCC(=O)Nc2nc(-c3cccs3)cs2)CC1	92.0	1	-12.0	93.6	-5.7	-4.5
O=C(Nc1ccc2c(c1)OCCO2)C1CCN(c2cnccn2)CC1	96.9	1	-13.9	102.7	-0.9	-4.5
O=C(NN(c1ccccc1)c1ccccc1)c1ccc([N+](=O)[O-])o1	/	1	3.3	/	84.6*	3.1
CCCN1CCN(CCCNC(=O)c2cc3c(=O)n(C)c4ccccc4c3n2C)CC1	54.9	1.1	-20.4	45.0	15.3	-6.6
COc1ccc(-c2sc(NC(C)=O)nc2-c2ccccc2)cc1	84.2	1.1	-4.3	94.7	65.9*	-6.2
CCOC(=O)c1ccc(NC(=O)CN2C(=O)NC3(CCCCCC3)C2=O)cc1	/	1	-17.0	/	90.9*	-4.1
COc1ccc(-c2n[nH]c3c2C(c2ccc(OC)c(OC)c2)N(c2ccccc2)C3=O)cc1 (centres undefined)	53.0	1	1.9	52.2	96.5*	-3.4
O=C(NCC(c1cccnc1)N1CCN(c2ccccc2F)CC1)c1ccco1 (centres undefined)	75.7	1	8.3	92.6	89.0*	-2.8
SMILES	HCT116 PTEN-null	TNAP act hiacc	TNAP inh noacc	bCat KO growth	L major viab	TNAP inh hiacc
COc1ccc(NC(=O)C(NC(=O)c2ccc(=O)[nH]c2)c2ccc(OC)cc2)cc1 (centres undefined)	108.0	1	5.6	100.0	0.1	-1.0
CCc1n[n+](CC(=O)c2ccccc2)c(N)s1	/	1	4.0	/	5.0	0.7
CCOC(=O)c1sc(NC(=O)CCCn2nc([N+](=O)[O-])c(Cl)c2C)c(C(=O)OCC)c1C	85.1	1	-11.4	83.1	7.5	-2.0
COc1ccc(C(=O)NC(=S)Nc2cc(C)ccn2)cc1[N+](=O)[O-]	85.4	1	11.2	101.7	62.1*	-0.3
c1ccc2c(NCCCN3CCOCC3)c3ccccc3nc2c1	/	1	-7.2	/	100.2*	-2.3
Cc1cc(Cl)ccc1NC(=S)N1CCN(C(=O)C2CCCO2)CC1 (centres undefined)	99.6	1	-13.7	95.9	-3.0	-2.7
Cc1ccc(NC(=S)NCC2CCN(C(C)c3ccccc3)C2)cc1C (centres undefined)	/	1	-16.4	/	81.7*	0.1
Cc1ccccc1NC(=S)N(C)Cc1cccs1	83.2	1	-14.6	92.9	-2.1	2.2
CCc1ccc(NC(=O)Cc2ccc(-n3cccc3)cc2)cc1	101.3	1.1	-12.1	90.5	86.1*	-8.9
C/C(=C\c1ccccc1)C(=O)NCCc1ccccc1	/	1	-4.6	/	-3.1	-4.2
CCN(CC)CCNC(C(=O)Nc1cccc(C(C)=O)c1)c1ccccc1 (centres undefined)	/	1	-11.3	/	7.9	-3.2
Cc1cc(C)c2nc(SCCc3ccccc3)nc(C)c2c1	101.9	1	-10.5	109.7	5.7	-2.2
CCOC(=O)N1CCC(NC(=O)Cn2nc(Cc3ccncc3)c3ccccc3c2=O)CC1	107.9	1	-11.4	106.1	-7.3	-1.8
Cc1ccccc1CC1(CO)CCCN(Cc2ccn[nH]2)C1 (centres undefined)	/	1	-14.1	/	10.3	-3.1
CCCCNC(=S)Nc1ccc(OC)nc1	/	1	-13.1	/	-3.3	-3.9
Cc1cc(C)c(C)c(OCC(=O)N2CCOCC2)c1	104.0	1.1	-2.2	84.6	1.1	-10.1
COc1ccc(CN2CCN(C3CCSCC3)CC2CCO)c(C)c1C (centres undefined)	/	1	-4.9	/	87.6*	0.5
CC(=O)c1cnc(N(C)C)s1	91.3	1	-5.1	92.4	-0.4	-1.4
Cc1cc(OCCN2CCCCCC2)ccc1[N+](=O)[O-]	99.4	1	-10.8	93.3	91.5*	-3.0
COc1ccc(CN2CCN(Cc3csc(C(C)=O)c3)CC2CCO)c(C)c1C (centres undefined)	/	1	0.6	/	86.3*	3.2
Cc1nc2ccccn2c1C(=O)/C=C/c1ccc(F)cc1	14.6	1	-3.6	14.0	86.3*	-0.7
COc1ccc(O)c(N)c1	/	0.8	36.0	/	98.4*	23.4
Cc1ccnc(NC(=O)CCC(=O)N(CC(=O)NCc2ccccc2)Cc2cccs2)c1	/	1	-5.2	/	-2.8	3.6
CCCOC(=O)Nc1nc2ccccc2o1	94.4	1	-5.9	82.2	0.6	-4.4
CC(C)C[C@H](NC(=O)c1nc[nH]c1C(=O)NC1CCN(C(=O)OC(C)(C)C)CC1)C(=O)OCc1ccccc1	/	1	-1.3	/	51.1*	-1.9
Cc1ccc(C(=O)NCC(=O)N/N=C/c2cccs2)cc1[N+](=O)[O-]	/	1	-11.9	/	9.7	-4.9
